{
  "source": "ChEMBL document CHEMBL1145506",
  "about": "“Activation of inhibitors by sortase triggers irreversible modification of the active site” (J Biol Chem, 2007)",
  "molecules": {"B1": {"name": "Sortase A (Staphylococcus aureus), Q9S446 (protein)", "chain": "MKKWTNRLMTIAGVVLILVAAYLFAKPHIDNYLHDKDKDEKIEQYDKNVKEQASKDKKQQAKPQIPKDKSKVAGYIEIPDADIKEPVYPGPATPEQLNRGVSFAEENESLDDQNISIAGHTFIDRPNYQFTNLKAAKKGSMVYFKVGNETRKYKMTSIRDVKPTDVGVLDEQKGKDKQLTLITCDDYNEKTGVWEKRKIFVATEVK"}},
  "key": {"Sortase A": {"biological_target": "T1, Sortase A (Staphylococcus aureus, UniProt Q9S446)", "T1 sequence (Q9S446 whole entry)": "B1 chain", "assay": "(§1) Inhibition of Staphylococcus aureus sortase A"}, "[1]": {"biological_target": "T2, Sortase A (Staphylococcus aureus) (UniProt Q9S446)", "T2 sequence (whole entry)": "B1 chain", "assay": "Inhibition of Staphylococcus aureus sortase A at 10 ng", "method_in_brief": "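Purified S. aureus SrtA (2 μM) preincubated with 10 ng compound in DMSO for 1 h at 25 °C. FRET substrate a-LPETG-d was then added to 2 μM in 5 mM CaCl2, 150 mM NaCl, 50 mM Tris-HCl pH 7.5, and incubated 24 h at 37 °C. Fluorescence read at ex 320/em 420 nm. Screened in duplicate; % inhibition = 100 − (well/plate positive-control mean ×100).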"}, "Papain (Carica papaya)": {"biological_target": "T3, Papain (Carica papaya) (UniProt P00784)", "T3 sequence (whole entry)": "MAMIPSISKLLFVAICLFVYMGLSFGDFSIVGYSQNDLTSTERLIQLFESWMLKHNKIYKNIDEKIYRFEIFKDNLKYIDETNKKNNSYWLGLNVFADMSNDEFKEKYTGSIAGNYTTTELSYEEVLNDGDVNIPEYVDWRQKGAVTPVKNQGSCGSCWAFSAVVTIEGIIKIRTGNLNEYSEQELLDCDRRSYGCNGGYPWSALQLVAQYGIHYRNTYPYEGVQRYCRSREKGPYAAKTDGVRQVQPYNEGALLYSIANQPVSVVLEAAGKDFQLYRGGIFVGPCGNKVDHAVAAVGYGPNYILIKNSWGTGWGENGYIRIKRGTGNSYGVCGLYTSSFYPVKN", "assay": "Inhibition of Carica papaya papain", "design": "concentration or dose not given beside the values", "conditions": "concentration not given here"}, "Bacillus anthracis": {"test_system": "Bacillus anthracis", "assay": "(§2) Inhibition of Bacillus anthracis sortase A", "design": "concentration or dose not given beside the values", "conditions": "concentration not given here"}, "[2]": {"assay": "Inhibition of Bacillus anthracis sortase C"}, "[3]": {"assay": "as §2"}, "[4]": {"assay": "Inhibition of Bacillus anthracis sortase B"}, "[5]": {"biological_target": "T2, Sortase A (Staphylococcus aureus)", "assay": "as §1"}, "[6]": {"substrate": "CN(C)CCC(=O)c1ccc(Cl)c(Cl)c1", "conditions": "Staphylococcus aureus; 200 uM"}, "[7]": {"substrate": "CN(C)CCC(=O)c1cccs1", "conditions": "Staphylococcus aureus; 50 uM"}},
  "note": "The source made the active and inactive calls. The calls are words filed in the database; no cut-off is given here.",
  "data": [
    {"molecule": "C=CC(=O)c1cccs1", "values": [
      {"measurement": "Ki", "setting": "Sortase A", "result": 69, "unit": "µM"}
    ]},
    {"molecule": "O=C(CCN1CCOCC1)c1ccc(F)cc1", "values": [
      {"measurement": "inhibition", "setting": "[1]", "result": 47.2, "unit": "%"},
      {"measurement": "inhibition", "setting": "Papain (Carica papaya)", "result": 46.6, "unit": "%"},
      {"measurement": "inhibition", "setting": "Bacillus anthracis", "result": 89.1, "unit": "%"}
    ]},
    {"molecule": "CN(C)CCC(=O)c1cccc([N+](=O)[O-])c1", "values": [
      {"measurement": "inhibition", "setting": "[1]", "result": 54.3, "unit": "%"},
      {"measurement": "inhibition", "setting": "Papain (Carica papaya)", "result": 47.2, "unit": "%"},
      {"measurement": "inhibition", "setting": "Bacillus anthracis", "result": 90.2, "unit": "%"}
    ]},
    {"molecule": "CC1CCCN(CCC(=O)c2ccc(Br)cc2)C1", "note": "(stereo not given)", "values": [
      {"measurement": "inhibition", "setting": "[1]", "result": 56.9, "unit": "%"},
      {"measurement": "inhibition", "setting": "Papain (Carica papaya)", "result": 33.8, "unit": "%"},
      {"measurement": "inhibition", "setting": "Bacillus anthracis", "result": 83.7, "unit": "%"}
    ]},
    {"molecule": "Cc1ccc(C(=O)CCN2CCOCC2)cc1", "values": [
      {"measurement": "inhibition", "setting": "[1]", "result": 56.9, "unit": "%"},
      {"measurement": "inhibition", "setting": "Papain (Carica papaya)", "result": 31.2, "unit": "%"},
      {"measurement": "inhibition", "setting": "Bacillus anthracis", "result": 88.9, "unit": "%"}
    ]},
    {"molecule": "O=C(CCNc1ccccc1)c1cccc([N+](=O)[O-])c1", "values": [
      {"measurement": "inhibition", "setting": "[1]", "result": 66, "unit": "%"},
      {"measurement": "inhibition", "setting": "Papain (Carica papaya)", "result": 34, "unit": "%"},
      {"measurement": "inhibition", "setting": "Bacillus anthracis", "result": 87.3, "unit": "%"}
    ]},
    {"molecule": "CN(C)CCC(=O)c1cccs1", "values": [
      {"measurement": "inhibition", "setting": "[1]", "result": 54.8, "unit": "%"},
      {"measurement": "IC50", "setting": "[2]", "result": 15, "unit": "µM"},
      {"measurement": "inhibition", "setting": "Papain (Carica papaya)", "result": 19.1, "unit": "%"},
      {"measurement": "IC50", "setting": "[3]", "result": 4.8, "unit": "µM"},
      {"measurement": "inhibition", "setting": "Bacillus anthracis", "result": 90.7, "unit": "%"},
      {"measurement": "IC50", "setting": "Sortase A", "result": 47, "unit": "µM"},
      {"measurement": "Ki", "setting": "Sortase A", "result": 93.2, "unit": "µM"},
      {"measurement": "IC50", "setting": "[4]", "result": 34, "unit": "µM"}
    ]},
    {"molecule": "O=C(CCN1CCOCC1)c1ccc(Cl)cc1", "values": [
      {"measurement": "inhibition", "setting": "[1]", "result": 84.4, "unit": "%"},
      {"measurement": "inhibition", "setting": "Papain (Carica papaya)", "result": 50.4, "unit": "%"},
      {"measurement": "inhibition", "setting": "Bacillus anthracis", "result": 90.6, "unit": "%"}
    ]},
    {"molecule": "C=CC(O)c1cccs1", "note": "(racemic)", "values": [
      {"measurement": "Activity", "setting": "[5]", "result": "inactive"}
    ]},
    {"molecule": "CN(C)CCC(=O)c1ccc(S(C)(=O)=O)cc1", "values": [
      {"measurement": "inhibition", "setting": "[1]", "result": 69.8, "unit": "%"},
      {"measurement": "inhibition", "setting": "Papain (Carica papaya)", "result": 37.1, "unit": "%"},
      {"measurement": "inhibition", "setting": "Bacillus anthracis", "result": 91.3, "unit": "%"}
    ]},
    {"molecule": "CCOC(=O)N1CCN(CCC(=O)c2ccc(Br)cc2)CC1", "values": [
      {"measurement": "inhibition", "setting": "[1]", "result": 80.2, "unit": "%"},
      {"measurement": "inhibition", "setting": "Papain (Carica papaya)", "result": 48.5, "unit": "%"},
      {"measurement": "inhibition", "setting": "Bacillus anthracis", "result": 90.7, "unit": "%"}
    ]},
    {"molecule": "CN(C)CCC(=O)c1ccc(Cl)c(Cl)c1", "values": [
      {"measurement": "inhibition", "setting": "[1]", "result": 89.6, "unit": "%"},
      {"measurement": "IC50", "setting": "[2]", "result": 20, "unit": "µM"},
      {"measurement": "inhibition", "setting": "Papain (Carica papaya)", "result": 49.3, "unit": "%"},
      {"measurement": "inhibition", "setting": "Bacillus anthracis", "result": 90.4, "unit": "%"},
      {"measurement": "IC50", "setting": "Sortase A", "result": 15, "unit": "µM"},
      {"measurement": "Ki", "setting": "Sortase A", "result": 15.7, "unit": "µM"},
      {"measurement": "IC50", "setting": "[4]", "result": 14, "unit": "µM"}
    ]},
    {"molecule": "B1", "values": [
      {"measurement": "Km", "setting": "[6]", "result": 5.91, "unit": "µM"},
      {"measurement": "Vmax", "setting": "[6]", "result": 58, "unit": "s⁻¹"},
      {"measurement": "Km", "setting": "[7]", "result": 5.8, "unit": "µM"},
      {"measurement": "Vmax", "setting": "[7]", "result": 88.8, "unit": "s⁻¹"}
    ]}
  ]
}
